Data on 4 compounds can be found in ChEMBL document CHEMBL5108039, “Piperazine tethered bergenin heterocyclic hybrids: design, synthesis, anticancer activity, and molecular docking studies” (RSC Med Chem, 2022).

For data set [1], the system named is CAL-27. Briefly: Cytotoxicity against human CAL-27 cells assessed as cell growth inhibition. In kind it is functional, cell-based. An outline of the steps:
(§1)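 Compounds were dissolved in sterile DMSO as 10 mg ml−1 stocks and tested for in vitro growth inhibition of human cancer cell lines. Doxorubicin was the standard drug and DMSO (0.01%) the vehicle control. IC50 values are reported as means.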

The subject of data set [2] is MCF7. The data set is described as follows: Cytotoxicity against human MCF7 cells assessed as cell growth inhibition. Format: functional, cell-based. An outline of the steps:
as §1

Data set [3] can be described thus: Cytotoxicity against human BEAS-2B cells assessed as cell growth inhibition. Format: toxicity, cell-based. A digest of the protocol: (§2)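 Compounds were dissolved in sterile DMSO as 10 mg ml−1 stocks and tested in vitro for cytotoxicity in a cell-line panel, with DMSO (0.01%) as vehicle control and doxorubicin as standard. Mean IC50 values were reported, and the normal lung epithelial cells were tested up to 100 μM.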

For data set [4], the system named is A549. Briefly: Cytotoxicity against human A549 cells assessed as cell growth inhibition. Format: functional, cell-based. A digest of the protocol:
as §2

Data set [5] concerns HCT-15. The data set is described as follows: Cytotoxicity against human HCT-15 cells assessed as cell growth inhibition. Format: functional, cell-based. An outline of the steps: as §1
Data set [6] concerns SCC-9. Briefly: Cytotoxicity against human SCC-9 cells assessed as cell growth inhibition. Format: functional, cell-based. A digest of the protocol: as §1
Data set [7] has as its system CAL-27. Briefly: Cell cycle arrest in human CAL-27 cells assessed as accumulation at S phase at 0.5 uM incubated for 24 hrs by flow cytometry (reference value: 3.6 %). In kind it is functional. In general terms: In flow cytometry, cells or beads pass a laser one at a time.
Data set [8] deals with SCC-9. Briefly: Cell cycle arrest in human SCC-9 cells assessed as accumulation at G2/M phase at 0.5 uM incubated for 24 hrs by flow cytometry (reference value: 14.2 %). In kind it is functional.
Data set [9] relates to SCC-9. Briefly: Induction of apoptosis in human SCC-9 cells assessed as late apoptotic cells at 0.5 uM incubated for 24 hrs by Annexin V-FITC/PI staining based flow cytometric analysis (reference value: 1.4 %). Format: functional.
The subject of data set [10] is SCC-9. Briefly: Cell cycle arrest in human SCC-9 cells assessed as accumulation at G0/G1 phase at 0.5 uM incubated for 24 hrs by flow cytometry (reference value: 70.8 %). In kind it is functional.
Data set [11] has as its system CAL-27. The data set is described as follows: Cell cycle arrest in human CAL-27 cells assessed as accumulation at G0/G1 phase at 0.5 uM incubated for 24 hrs by flow cytometry (reference value: 77.6 %). Format: functional.
Data set [12] concerns SCC-9. The data set is described as follows: Cell cycle arrest in human SCC-9 cells assessed as accumulation at S phase at 0.5 uM incubated for 24 hrs by flow cytometry (reference value: 14.4 %). In kind it is functional.
Data set [13] deals with CAL-27. Briefly: Induction of apoptosis in human CAL-27 cells assessed as early apoptotic cells at 0.5 uM incubated for 24 hrs by Annexin V-FITC/PI staining based flow cytometric analysis (reference value: 0.1 %). Format: functional. An outline of the steps:
(§3)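 CAL27 cells were treated with vehicle, doxorubicin or test compounds at 10–63 μM, and apoptosis was assessed by annexin V–FITC/PI staining with flow cytometry. Cells were scored as live, early apoptotic, late apoptotic or necrotic. The vehicle was DMSO (0.01%).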

For data set [14], the system named is SCC-9. The data set is described as follows: Induction of apoptosis in human SCC-9 cells assessed as live cells at 0.5 uM incubated for 24 hrs by Annexin V-FITC/PI staining based flow cytometric analysis (reference value: 95.7 %). In kind it is functional.
The subject of data set [15] is CAL-27. Briefly: Cell cycle arrest in human CAL-27 cells assessed as accumulation at G2/M phase at 0.5 uM incubated for 24 hrs by flow cytometry (reference value: 11.9 %). Format: functional.
For data set [16], the system named is CAL-27. Briefly: Induction of apoptosis in human CAL-27 cells assessed as late apoptotic cells at 0.5 uM incubated for 24 hrs by Annexin V-FITC/PI staining based flow cytometric analysis (reference value: 0.1 %). Format: functional. A digest of the protocol:
as §3

The test system of data set [17] is SCC-9. The data set is described as follows: Induction of apoptosis in human SCC-9 cells assessed as early apoptotic cells at 0.5 uM incubated for 24 hrs by Annexin V-FITC/PI staining based flow cytometric analysis (reference value: 2.8 %). Format: functional.
For data set [18], the system named is CAL-27. The data set is described as follows: Induction of apoptosis in human CAL-27 cells assessed as necrotic cells at 0.5 uM incubated for 24 hrs by Annexin V-FITC/PI staining based flow cytometric analysis (reference value: 0.0 %). Format: functional. A digest of the protocol: as §3
Data set [19] relates to SCC-9. The data set is described as follows: Induction of apoptosis in human SCC-9 cells assessed as necrotic cells at 0.5 uM incubated for 24 hrs by Annexin V-FITC/PI staining based flow cytometric analysis (reference value: 0.1 %). In kind it is functional.
Data set [20] concerns CAL-27. Briefly: Induction of apoptosis in human CAL-27 cells assessed as live cells at 0.5 uM incubated for 24 hrs by Annexin V-FITC/PI staining based flow cytometric analysis (reference value: 99.8 %). Format: functional. A digest of the protocol: as §3

The term IC50 denotes the concentration needed to halve the response being measured. With `COc1c(O)c(CN2CCN(S(=O)(=O)c3ccc(C)cc3)CC2)c2c(c1O)C1O[C@H](CO)[C@@H](O)[C@H](O)C1OC2=O` (some centres not stated), the IC50 is 56.8 µM in data set [1]; above 100 µM in [2]; 51.6 µM in data set [3]; above 100 µM in data set [4]; above 100 µM in data set [5]; above 100 µM in data set [6].

Take `COc1cccc2c1C(=O)c1c(O)c3c(c(O)c1C2=O)C[C@@](O)(C(=O)CO)C[C@@H]3O[C@H]1C[C@H](N)[C@H](O)[C@H](C)O1` [DOXORUBICIN]: the Activity in data set [7] turned out to be 4.2%; in data set [8] it was 55.6%; in data set [9], 41%; in data set [10] it was 29%; in data set [11], 59.7%; in data set [12], 16.31%. Also, the Activity amounted to 0.7% in data set [13]; 7.1% in data set [14]; 34.3% in data set [15]; 58.9% in data set [16]; 0.3% in [17]; 24.4% in data set [18]. In addition, the Activity amounted to 51.5% in data set [19] and 16% in data set [20]. Also, the IC50 in [1] was determined as 0.4 µM; in [3], 0.8 µM; in [4] it was 0.8 µM; in data set [5], 0.8 µM; in data set [6], 0.39 µM.

Consider `COc1c(O)c(CN2CCN(S(=O)(=O)c3cccs3)CC2)c2c(c1O)C1O[C@H](CO)[C@@H](O)[C@H](O)C1OC2=O` (some centres not stated), for which the IC50 in data set [1], in data set [2], in [3], in data set [4], in data set [5] and in data set [6] was above 100 µM each time.

Take `COc1ccc2nc(NC(=O)CN3CCN(Cc4c(O)c(OC)c(O)c5c4C(=O)OC4C5O[C@H](CO)[C@@H](O)[C@@H]4O)CC3)sc2c1` (some centres not stated): the IC50 in [1], in data set [2], in [3], in [4], in data set [5] and in [6] was above 100 µM each time.
